The values below come from ChEMBL document CHEMBL1142204, “Cathepsin A is the major hydrolase catalyzing the intracellular hydrolysis of the antiretroviral nucleotide phosphonoamidate prodrugs GS-7340 and GS-9131” (Antimicrob Agents Chemother, 2007).

For experiment [1], the target named is T1, Lysosomal protective protein (Homo sapiens) (UniProt P10619).
T1 sequence (whole entry): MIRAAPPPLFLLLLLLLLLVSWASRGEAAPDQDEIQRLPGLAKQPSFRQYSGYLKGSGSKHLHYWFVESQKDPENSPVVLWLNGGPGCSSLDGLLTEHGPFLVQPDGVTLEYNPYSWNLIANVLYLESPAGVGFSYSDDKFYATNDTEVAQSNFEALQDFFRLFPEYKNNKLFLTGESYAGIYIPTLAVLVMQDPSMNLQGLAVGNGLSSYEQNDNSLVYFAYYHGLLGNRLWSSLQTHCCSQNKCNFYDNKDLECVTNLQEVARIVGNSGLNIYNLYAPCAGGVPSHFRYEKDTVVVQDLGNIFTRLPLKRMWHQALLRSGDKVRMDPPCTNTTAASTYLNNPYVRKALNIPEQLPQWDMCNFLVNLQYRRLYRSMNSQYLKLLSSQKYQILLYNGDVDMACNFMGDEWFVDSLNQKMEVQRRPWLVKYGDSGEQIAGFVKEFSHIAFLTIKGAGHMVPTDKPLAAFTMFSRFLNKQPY
Description: Activity of purified human PBMCs Cat A from leukopheresis patient in Con A pool. An outline of the steps: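 Hydrolase purified from fresh human leukopheresis PBMCs (NP-40 extract; Source Q15, butyl Sepharose HIC, then ConA chromatography). Protein by Bradford; specific activity (pmol/min/μg) corrected for estimated 29-kDa catalytic subunit fraction.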

The species entered for experiment [2] is Homo sapiens. Briefly: Activity of human PBMCs prodrug hydrolase from leukopheresis patient in BS-HIC pool.
The species named for experiment [3] is Homo sapiens. Description: Activity of human PBMCs prodrug hydrolase from leukopheresis patient in Q15 pool.
For experiment [4], the species on record is Homo sapiens. Description: Activity of crude extract human PBMCs prodrug hydrolase from leukopheresis patient.

As to `CC(C)OC(=O)[C@H](C)N[P@](=O)(CO[C@H](C)Cn1cnc2c(N)ncnc21)Oc1ccccc1`, the Activity was determined as 35000 pmol/min/µg in experiment [1], 730 pmol/min/µg in the experiment listed under Homo sapiens [2], 112 pmol/min/µg in the experiment filed under Homo sapiens [3] and 16 pmol/min/µg in the experiment listed under Homo sapiens [4].
